From ChEMBL document CHEMBL3872218, “Synthesis and T-type calcium channel-blocking effects of aryl(1,5-disubstituted-pyrazol-3-yl)methyl sulfonamides for neuropathic pain treatment” (Eur J Med Chem, 2016)

What was measured:
CYP2D6 = CYP2D6 (Homo sapiens, UniProt P10635); test: Inhibition of human CYP2D6 assessed as remaining activity at 10 uM using vivid CYP450 substrate measured after 15 mins by fluorescence assay relative to quinidine; assay type: ADME; settings: probe vivid CYP450 substrate, read-out: Activity
CYP2D6, sequence (P10635 whole entry, canonical isoform): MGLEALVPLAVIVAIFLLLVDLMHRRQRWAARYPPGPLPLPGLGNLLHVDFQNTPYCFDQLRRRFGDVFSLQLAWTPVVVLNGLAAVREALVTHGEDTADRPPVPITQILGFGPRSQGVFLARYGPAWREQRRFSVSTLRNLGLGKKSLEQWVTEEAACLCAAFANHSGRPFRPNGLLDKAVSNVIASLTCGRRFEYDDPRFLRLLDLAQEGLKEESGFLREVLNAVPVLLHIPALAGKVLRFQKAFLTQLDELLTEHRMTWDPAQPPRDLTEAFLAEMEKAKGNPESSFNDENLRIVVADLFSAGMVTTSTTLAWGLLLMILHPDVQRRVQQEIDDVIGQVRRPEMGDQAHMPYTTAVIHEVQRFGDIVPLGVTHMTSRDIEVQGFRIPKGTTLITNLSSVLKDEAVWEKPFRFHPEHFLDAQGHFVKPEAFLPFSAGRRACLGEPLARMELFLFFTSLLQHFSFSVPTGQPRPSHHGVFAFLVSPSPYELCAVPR
Procedure, shortened: (§1)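 Vivid fluorescence CYP assay: test compound at […] in water, mixed with BACULOSOMES master pre-mix and regeneration system, preincubated 15 min at 37 °C. Reaction started with Vivid substrate and NADPH. Remaining activity read by fluorescence as % of control, triplicate, mean ± SD. Isoform-specific reference inhibitors: α-naphthoflavone (1A2), sulfaphenazole (2C9), quinidine (2D6), ketoconazole (3A4).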

Rattus norvegicus [1] = test: Antineuropathic pain activity in rat spinal nerve ligation model assessed as effect on mechanical allodynia by measuring frequency of paw withdrawal at 100 mg/kg, po measured at 1 hr relative to gabapentin; assay type: functional
Procedure, shortened: (§2)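 Spinal nerve ligation rats tested 2 weeks after nerve surgery, 100 mg/kg oral, n = 4 per group. Behaviour re-tested at 1, 3 and 5 h after dosing. Mechanical allodynia: von Frey filament applied five times, every 3–4 s, to the hind paw on a wire mesh floor. Cold allodynia: acetone applied to the plantar hind paw on a metal mesh floor.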

[2] = Oral bioavailability in Sprague-Dawley rat at 10 mg/Kg; assay type: ADME, organism-based; settings: in vivo
[3] = Total clearance in Sprague-Dawley rat at 10 mg/kg, iv; assay type: ADME, organism-based; settings: in vivo
[4] = Metabolic stability in human liver microsomes assessed as compound remaining at 1 uM in presence of NADPH as cofactor by LC-MS/MS method; assay type: ADME; settings: read-out: Stability
Procedure, shortened: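 Pooled mixed-gender human liver microsomes incubated with compound at 37 °C with NADPH as cofactor. Result given as % parent compound remaining.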

CYP2C9 = CYP2C9 (Homo sapiens, UniProt P11712); test: Inhibition of human CYP2C9 assessed as remaining activity at 10 uM using vivid CYP450 substrate measured after 15 mins by fluorescence assay relative to sulfaphenazol; assay type: ADME; settings: probe vivid CYP450 substrate, read-out: Activity; procedure, shortened: as §1
CYP2C9, sequence (P11712 whole entry): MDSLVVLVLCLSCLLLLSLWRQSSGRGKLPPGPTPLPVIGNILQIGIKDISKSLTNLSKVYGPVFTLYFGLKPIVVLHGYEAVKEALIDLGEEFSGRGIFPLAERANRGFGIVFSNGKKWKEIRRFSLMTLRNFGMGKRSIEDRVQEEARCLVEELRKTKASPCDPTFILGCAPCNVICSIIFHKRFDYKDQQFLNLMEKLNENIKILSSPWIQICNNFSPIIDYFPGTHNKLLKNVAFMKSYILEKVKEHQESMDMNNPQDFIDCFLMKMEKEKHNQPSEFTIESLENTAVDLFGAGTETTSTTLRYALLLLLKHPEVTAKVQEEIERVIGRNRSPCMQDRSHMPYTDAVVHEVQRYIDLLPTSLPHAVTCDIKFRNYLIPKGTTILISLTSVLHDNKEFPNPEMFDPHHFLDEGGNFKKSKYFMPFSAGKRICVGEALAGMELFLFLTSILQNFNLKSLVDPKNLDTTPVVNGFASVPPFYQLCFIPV

Rattus norvegicus [5] = test: Antineuropathic pain activity in rat spinal nerve ligation model assessed as effect on cold allodynia by measuring frequency of paw withdrawal at 100 mg/kg, po measured at 3 hrs relative to control; assay type: functional; procedure, shortened: as §2
[6] = target: T1, Voltage-dependent T-type calcium channel subunit alpha-1H (Homo sapiens, UniProt O95180); test: Inhibition of Cav3.2 alpha1H (unknown origin) expressed in HEK293 cells by whole-cell patch clamp method; assay type: cell-based
T1 sequence (O95180 whole entry): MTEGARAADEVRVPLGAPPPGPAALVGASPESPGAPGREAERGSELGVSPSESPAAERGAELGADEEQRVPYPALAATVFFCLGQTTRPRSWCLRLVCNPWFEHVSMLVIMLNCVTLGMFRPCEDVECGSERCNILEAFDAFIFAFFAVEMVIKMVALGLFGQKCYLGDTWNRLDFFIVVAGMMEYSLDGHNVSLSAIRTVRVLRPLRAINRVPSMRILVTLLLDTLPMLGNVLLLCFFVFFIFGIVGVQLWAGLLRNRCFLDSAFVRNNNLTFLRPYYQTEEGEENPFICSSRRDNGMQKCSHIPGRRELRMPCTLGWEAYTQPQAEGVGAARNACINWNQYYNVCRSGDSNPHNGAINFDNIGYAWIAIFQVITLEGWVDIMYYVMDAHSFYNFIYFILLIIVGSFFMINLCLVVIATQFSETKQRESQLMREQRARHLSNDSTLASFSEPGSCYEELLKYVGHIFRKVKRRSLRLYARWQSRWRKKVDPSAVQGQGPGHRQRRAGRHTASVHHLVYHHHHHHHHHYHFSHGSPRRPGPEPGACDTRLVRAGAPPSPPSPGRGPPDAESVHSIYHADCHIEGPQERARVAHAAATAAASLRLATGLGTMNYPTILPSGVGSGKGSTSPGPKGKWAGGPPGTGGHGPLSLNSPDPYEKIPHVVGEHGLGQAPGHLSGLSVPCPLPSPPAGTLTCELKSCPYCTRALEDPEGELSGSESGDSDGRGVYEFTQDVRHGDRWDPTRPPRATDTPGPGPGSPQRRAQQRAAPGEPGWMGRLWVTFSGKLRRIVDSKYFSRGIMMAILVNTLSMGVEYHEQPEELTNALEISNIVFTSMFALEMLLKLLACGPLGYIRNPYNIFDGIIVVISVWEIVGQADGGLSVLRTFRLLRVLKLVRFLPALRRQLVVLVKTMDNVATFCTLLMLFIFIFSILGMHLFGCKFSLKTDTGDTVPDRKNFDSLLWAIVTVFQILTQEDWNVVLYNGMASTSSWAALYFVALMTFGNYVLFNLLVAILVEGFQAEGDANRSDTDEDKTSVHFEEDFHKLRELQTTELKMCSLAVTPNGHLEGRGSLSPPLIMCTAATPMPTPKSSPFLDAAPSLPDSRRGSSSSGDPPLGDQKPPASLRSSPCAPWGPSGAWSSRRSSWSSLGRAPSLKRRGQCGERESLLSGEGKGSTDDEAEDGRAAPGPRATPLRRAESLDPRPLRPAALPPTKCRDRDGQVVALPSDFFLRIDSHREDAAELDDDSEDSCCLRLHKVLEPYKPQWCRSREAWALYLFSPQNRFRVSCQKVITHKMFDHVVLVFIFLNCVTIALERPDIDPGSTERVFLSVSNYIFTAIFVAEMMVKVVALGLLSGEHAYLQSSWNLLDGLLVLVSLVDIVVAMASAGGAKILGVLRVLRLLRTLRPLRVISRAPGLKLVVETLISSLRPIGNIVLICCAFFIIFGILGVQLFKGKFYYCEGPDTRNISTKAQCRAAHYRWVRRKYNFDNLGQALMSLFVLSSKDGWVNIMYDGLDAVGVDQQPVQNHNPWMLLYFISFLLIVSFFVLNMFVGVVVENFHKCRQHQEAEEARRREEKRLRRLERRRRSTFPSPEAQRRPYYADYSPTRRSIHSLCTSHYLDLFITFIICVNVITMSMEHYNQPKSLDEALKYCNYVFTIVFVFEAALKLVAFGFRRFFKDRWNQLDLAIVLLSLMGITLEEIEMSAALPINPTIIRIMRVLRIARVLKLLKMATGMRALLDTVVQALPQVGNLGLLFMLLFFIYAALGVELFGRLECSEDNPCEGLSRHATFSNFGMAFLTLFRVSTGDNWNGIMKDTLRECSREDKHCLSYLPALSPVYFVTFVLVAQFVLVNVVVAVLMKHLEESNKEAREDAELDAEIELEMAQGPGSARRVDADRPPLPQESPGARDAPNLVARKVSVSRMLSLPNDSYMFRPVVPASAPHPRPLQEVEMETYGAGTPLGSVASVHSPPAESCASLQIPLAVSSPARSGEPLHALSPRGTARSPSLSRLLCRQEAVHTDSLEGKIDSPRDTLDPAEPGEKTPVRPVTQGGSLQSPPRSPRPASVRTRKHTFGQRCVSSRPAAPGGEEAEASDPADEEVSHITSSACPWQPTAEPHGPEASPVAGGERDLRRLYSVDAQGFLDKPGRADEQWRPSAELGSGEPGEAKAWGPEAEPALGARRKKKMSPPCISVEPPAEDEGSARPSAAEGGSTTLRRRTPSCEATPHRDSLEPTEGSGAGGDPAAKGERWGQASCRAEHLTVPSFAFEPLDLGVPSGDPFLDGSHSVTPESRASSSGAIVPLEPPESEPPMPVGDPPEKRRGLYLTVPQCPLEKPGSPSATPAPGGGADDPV
Procedure, shortened: (§3)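 Whole-cell patch clamp on HEK293 cells expressing Cav3.1 or Cav3.2. T-type currents evoked every 15 s by a 50-ms step from −100 mV to −30 mV. External solution (mM): 140 NaCl, 2 CaCl₂, 10 HEPES, 10 glucose, pH 7.4.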

[7] = AUClast in Sprague-Dawley rat at 10 mg/kg, po; assay type: ADME, organism-based; set-up: dose 10 mg/kg, route oral, time 0 - last; settings: in vivo
[8] = AUC (0 to infinity) in Sprague-Dawley rat at 10 mg/kg, iv; assay type: ADME, organism-based; set-up: dose 10 mg/kg, route intravenous, time infinity; settings: in vivo
[9] = Drug uptake in Sprague-Dawley rat brain at 10 mg/kg, iv at 2 hrs post dose; assay type: ADME, organism-based; settings: read-out: Drug uptake
[10] = Plasma concentration in Sprague-Dawley rat at 10 mg/kg, iv at 2 hrs post dose; assay type: ADME, organism-based
[11] = Ratio of drug level in brain to plasma in Sprague-Dawley rat at 10 mg/kg, iv at 2 hrs post dose; assay type: ADME, organism-based; settings: read-out: BPR
Rattus norvegicus [12] = test: Antineuropathic pain activity in rat spinal nerve ligation model assessed as effect on cold allodynia by measuring frequency of paw withdrawal at 100 mg/kg, po measured at 3 hrs relative to gabapentin; assay type: functional; procedure, shortened: as §2
[13] = Ratio of drug level in brain to plasma in Sprague-Dawley rat at 10 mg/kg, po at 2 hrs post dose; assay type: ADME, organism-based; settings: read-out: BPR
[14] = target: Voltage-dependent T-type calcium channel subunit alpha-1G (Homo sapiens, UniProt O43497); test: Inhibition of Cav3.1 alpha1G (unknown origin) expressed in HEK293 cells by whole-cell patch clamp method; assay type: cell-based; procedure, shortened: as §3
[15] = target: Voltage-gated inwardly rectifying potassium channel KCNH2 (Homo sapiens, UniProt Q12809); test: Inhibition of human ERG expressed in CHOK1 cells by whole-cell patch clamp method; assay type: cell-based, CHO-K1
Voltage-gated inwardly rectifying potassium channel KCNH2, sequence (Q12809 whole entry): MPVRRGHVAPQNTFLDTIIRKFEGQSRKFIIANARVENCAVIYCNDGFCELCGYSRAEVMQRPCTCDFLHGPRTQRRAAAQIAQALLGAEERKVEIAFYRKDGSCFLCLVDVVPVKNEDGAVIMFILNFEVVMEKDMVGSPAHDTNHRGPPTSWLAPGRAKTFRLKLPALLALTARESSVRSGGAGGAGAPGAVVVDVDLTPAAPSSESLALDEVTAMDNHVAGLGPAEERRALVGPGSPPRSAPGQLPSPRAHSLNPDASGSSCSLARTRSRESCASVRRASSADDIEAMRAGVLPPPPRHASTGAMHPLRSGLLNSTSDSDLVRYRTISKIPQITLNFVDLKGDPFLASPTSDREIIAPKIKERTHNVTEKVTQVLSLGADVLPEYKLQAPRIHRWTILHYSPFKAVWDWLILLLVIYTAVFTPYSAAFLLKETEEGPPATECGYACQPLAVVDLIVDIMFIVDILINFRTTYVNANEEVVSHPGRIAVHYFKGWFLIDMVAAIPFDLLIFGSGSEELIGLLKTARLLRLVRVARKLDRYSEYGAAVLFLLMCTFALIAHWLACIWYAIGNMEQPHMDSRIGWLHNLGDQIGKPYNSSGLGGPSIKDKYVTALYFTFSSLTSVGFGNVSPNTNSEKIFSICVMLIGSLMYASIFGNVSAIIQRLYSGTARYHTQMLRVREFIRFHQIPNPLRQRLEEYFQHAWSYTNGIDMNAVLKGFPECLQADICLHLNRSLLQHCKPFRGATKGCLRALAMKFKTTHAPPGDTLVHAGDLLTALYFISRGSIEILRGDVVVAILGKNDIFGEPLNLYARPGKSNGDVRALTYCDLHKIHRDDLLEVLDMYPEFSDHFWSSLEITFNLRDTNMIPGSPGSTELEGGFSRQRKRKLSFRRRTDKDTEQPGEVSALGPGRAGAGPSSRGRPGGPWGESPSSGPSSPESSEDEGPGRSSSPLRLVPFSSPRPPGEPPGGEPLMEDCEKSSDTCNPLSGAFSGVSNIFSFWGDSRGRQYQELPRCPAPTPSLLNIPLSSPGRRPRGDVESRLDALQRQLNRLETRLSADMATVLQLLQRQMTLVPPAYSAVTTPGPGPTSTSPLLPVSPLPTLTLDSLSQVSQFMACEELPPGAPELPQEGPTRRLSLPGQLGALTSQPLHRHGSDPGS

[16] = Drug excretion in Sprague-Dawley rat at 10 mg/kg, iv; assay type: ADME, organism-based; settings: in vivo, read-out: Drug excretion
[17] = target: T1, Voltage-dependent T-type calcium channel subunit alpha-1H; test: Inhibition of Cav3.2 alpha1H (unknown origin) expressed in HEK293 cells assessed as decrease in KCl-induced depolarization mediated intracellular Ca2+ level at 10 uM by fluo3/AM based high throughput screening assay relative to control; assay type: cell-based
Procedure, shortened: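 HEK293 cells stably expressing Cav3.1 or Cav3.2 plated at 4 × 10⁴ cells/well and used the next day. Loaded 60 min at room temperature with […] fluo3/AM plus 0.001% Pluronic F-127 in HEPES-buffered saline (1.8 mM CaCl₂, pH 7.4). Ca²⁺ fluorescence read on FDSS6000 as % inhibition, compound at […].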

Rattus norvegicus [18] = test: Antineuropathic pain activity in rat spinal nerve ligation model assessed as effect on mechanical allodynia by measuring frequency of paw withdrawal at 100 mg/kg, po measured at 3 hrs relative to gabapentin; assay type: functional; procedure, shortened: as §2
[19] = Plasma concentration in Sprague-Dawley rat at 10 mg/kg, po at 2 hrs post dose; assay type: ADME, organism-based
[20] = Terminal half life in Sprague-Dawley rat at 10 mg/kg, po; assay type: ADME, organism-based; settings: in vivo, read-out: beta t1/2
[21] = Cmax in Sprague-Dawley rat at 10 mg/kg, po; assay type: ADME, organism-based; set-up: dose 10 mg/kg, route oral; settings: in vivo
Rattus norvegicus [22] = test: Antineuropathic pain activity in rat spinal nerve ligation model assessed as effect on cold allodynia by measuring frequency of paw withdrawal at 100 mg/kg, po measured at 1 hr relative to control; assay type: functional; procedure, shortened: as §2
[23] = Drug excretion in Sprague-Dawley rat at 10 mg/kg, po; assay type: ADME, organism-based; settings: in vivo, read-out: Drug excretion
CYP3A4 = CYP3A4 (Homo sapiens, UniProt P08684); test: Inhibition of human CYP3A4 assessed as remaining activity at 10 uM using vivid CYP450 substrate measured after 15 mins by fluorescence assay relative to ketoconazole; assay type: ADME; settings: probe vivid CYP450 substrate, read-out: Activity; procedure, shortened: as §1
CYP3A4, sequence (P08684 whole entry): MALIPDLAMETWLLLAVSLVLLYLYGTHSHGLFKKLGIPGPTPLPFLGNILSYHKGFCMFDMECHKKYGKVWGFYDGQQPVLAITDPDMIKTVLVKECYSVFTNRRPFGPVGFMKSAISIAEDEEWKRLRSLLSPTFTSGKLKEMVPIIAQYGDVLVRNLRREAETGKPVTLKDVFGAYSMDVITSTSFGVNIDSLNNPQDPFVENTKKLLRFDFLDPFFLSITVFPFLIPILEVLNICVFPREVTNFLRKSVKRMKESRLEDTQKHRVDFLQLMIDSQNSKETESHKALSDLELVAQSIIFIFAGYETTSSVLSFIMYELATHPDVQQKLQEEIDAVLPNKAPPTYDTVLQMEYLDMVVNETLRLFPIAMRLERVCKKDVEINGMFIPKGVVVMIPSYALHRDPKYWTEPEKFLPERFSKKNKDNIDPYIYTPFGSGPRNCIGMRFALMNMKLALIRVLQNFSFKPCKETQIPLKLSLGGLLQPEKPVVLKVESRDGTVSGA

[24] = AUC (0 to infinity) in Sprague-Dawley rat at 10 mg/kg, po; assay type: ADME, organism-based; set-up: dose 10 mg/kg, time infinity, route oral; settings: in vivo
[25] = Drug uptake in Sprague-Dawley rat brain at 10 mg/kg, po at 2 hrs post dose; assay type: ADME, organism-based; settings: read-out: Drug uptake
Rattus norvegicus [26] = test: Antineuropathic pain activity in rat spinal nerve ligation model assessed as effect on mechanical allodynia by measuring frequency of paw withdrawal at 100 mg/kg, po measured at 1 hr relative to control; assay type: functional; procedure, shortened: as §2
Rattus norvegicus [27] = test: Antineuropathic pain activity in rat spinal nerve ligation model assessed as effect on mechanical allodynia by measuring frequency of paw withdrawal at 100 mg/kg, po measured at 3 hrs relative to control; assay type: functional; procedure, shortened: as §2
[28] = Apparent volume of distribution at steady state in Sprague-Dawley rat at 10 mg/kg, iv; assay type: ADME, organism-based; settings: in vivo, read-out: Vdss(app)
Rattus norvegicus [29] = test: Antineuropathic pain activity in rat spinal nerve ligation model assessed as effect on mechanical allodynia by measuring frequency of paw withdrawal at 100 mg/kg, po measured at 5 hrs relative to gabapentin; assay type: functional; procedure, shortened: as §2

CC(C)Cc1cc(CNS(=O)(=O)c2cccc(F)c2)nn1-c1ccccc1
activity at 0.25 h, 10 µM (CYP2D6): 204% | MPE (Rattus norvegicus [1]): 14.78% | bioavailability [2]: 8.3% | clearance [3]: 83.8 mL/min/kg | remaining at 1 µM [4]: 1.72% | activity at 0.25 h, 10 µM (CYP2C9): 30.4% | MPE (Rattus norvegicus [5]): 73.87% | IC50 [6]: 2.08 µM | AUC(0-t) [7]: 164 ng·h/mL | AUC(0-inf) [8]: 2020 ng·h/mL | concentration at 2 h [9]: 366 ng/mL | concentration at 2 h [10]: 270 ng/mL | Kp at 2 h [11]: 1.4 | MPE (Rattus norvegicus [12]): 91.75% | Kp at 2 h [13]: 0.19 | IC50 [14]: 3.2 µM | IC50 [15]: 14.5 µM | dose excreted [16]: 0% | inhibition [17]: 62.7% | MPE (Rattus norvegicus [18]): 52.13% | concentration at 2 h [19]: 50 ng/mL | half-life [20]: 1.11 h | Cmax [21]: 70 ng/mL | MPE (Rattus norvegicus [22]): 88.93% | dose excreted [23]: 0% | activity at 0.25 h, 10 µM (CYP3A4): 80.1% | AUC(0-inf) [24]: 168 ng·h/mL | concentration at 2 h [25]: 8.6 ng/mL | MPE (Rattus norvegicus [26]): 1.63% | MPE (Rattus norvegicus [27]): 29.68% | Vd [28]: 4.95 L/kg | MPE (Rattus norvegicus [29]): 43.02%
